Assay results: ChEMBL document CHEMBL2375262, “Thiazolidin-4-one and thiazinan-4-one derivatives analogous to rosiglitazone as potential antihyperglycemic and antidyslipidemic agents” (2013)

Tests used:
Assay type in all cases: functional
Mus musculus [1] = test: Insulin resistance reversal activity in db/db mouse assessed as decrease in plasma insulin level at 30 mg/kg, po qd administered 15 days measured on day 16 by ELISA relative to vehicle-treated control; set-up: scale not given: the % may be the effect or the level left
Method in brief: (§1)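 db/db males, 10-12 weeks, >40 g, baseline glucose 180-300 mg/dl, n=6 per group. Oral suspension in 1% gum acacia given once daily for days 1-15; vehicle controls. At study end, retro-orbital plasma insulin was measured by ELISA. Groups were compared by Dunnett's test.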

Mus musculus [2] = test: Antidyslipidemic activity in db/db mouse assessed as increase in plasma HDL-cholesterol level at 30 mg/kg, po qd administered 15 days […] relative to vehicle-treated control
Mus musculus [3] = test: Antidyslipidemic activity in db/db mouse assessed as decrease in plasma triglycerides level at 30 mg/kg, po qd administered 15 days measured on day 16 by ELISA relative to vehicle-treated control; set-up: scale not given: the % may be the effect or the level left; conditions: in the assay text read “by colorimetric assay” for “by ELISA”
Method in brief: (§2)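 Male db/db mice, 10-12 weeks old, over 40 g. After a 3-day vehicle run-in, animals with blood glucose 180-300 mg/dl were placed in groups of six and gavaged once daily on days 1-15 with a suspension in 1% gum acacia. Controls received vehicle. Terminal retro-orbital plasma was assayed for triglycerides, total and HDL-cholesterol with colorimetric kits. Dunnett's test was used.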

Mus musculus [4] = test: Antihyperglycemic activity in db/db mouse assessed as reduction of blood glucose level at 30 mg/kg, po qd measured daily for 15 days relative to vehicle-treated control; set-up: scale not given: the % may be the effect or the level left
Method in brief: (§3)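 Male db/db mice, 10-12 weeks, >40 g, with blood glucose 180-300 mg/dl; six per group. Dosed orally once daily in 1% gum acacia on days 1-15, with vehicle controls. Blood glucose was read daily. OGTT on days 10 and 15 after an overnight fast: glucose at -30, 0, 30, 60, 90 and 120 min around an oral 3.0 g/kg glucose load. Activity was taken from AUC versus control; Dunnett's test.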

L6 [5] = test: Antihyperglycemic activity in rat L6 cells assessed as increase in 2-deoxy-[3H]-D-glucose uptake at 10 uM after 18 hrs by liquid scintillation counting analysis relative to control
Method in brief: (§4)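 L6 myoblasts were differentiated to myotubes in DMEM with 2% FBS, then treated for 18 h. After washes, cells took up 3 µCi 2-deoxy-[3H]D-glucose plus 20 µM unlabelled 2-deoxyglucose in HEPES-buffered saline for 15 min. Cells were lysed in 0.1 N NaOH and counted by scintillation; results are % increase over control.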

Mus musculus [6] = test: Antidyslipidemic activity in db/db mouse assessed as decrease in plasma total cholesterol level at 30 mg/kg, po qd administered 15 days measured on day 16 […] relative to vehicle-treated control; set-up: scale not given: the % may be the effect or the level left; method in brief: as §2
3T3-L1 = test: Induction of adipogenesis in mouse 3T3L1 cells assessed as accumulation of lipid droplets at 10 uM measured on day 9 by Oil Red O staining method relative to control
Method in brief: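 3T3-L1 preadipocytes, 2 days post-confluence, were induced with 0.5 mM IBMX, 0.25 µM dexamethasone and insulin in DMEM/10% FBS with compound present. After 3 days, medium changed to insulin alone, then to DMEM/10% FBS. On day 9, lipid droplets were stained with 0.36% Oil Red O in 60% isopropanol for 30 min and examined by microscope.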

Mus musculus [7] = test: Antihyperglycemic activity in db/db mouse assessed as inhibition of post prandial blood glucose level at 30 mg/kg, po qd administered 15 days by OGTT relative to vehicle-treated control; conditions: 360 h; method in brief: as §3
Mus musculus [8] = test: Antihyperglycemic activity in db/db mouse assessed as inhibition of post prandial blood glucose level at 30 mg/kg, po qd administered 15 days measured on day 10 by OGTT relative to vehicle-treated control; method in brief: as §3
Mus musculus [9] = test: Antihyperglycemic activity in db/db mouse assessed as inhibition of post prandial blood glucose level at 100 mg/kg, po qd administered 15 days measured on day 10 by OGTT relative to vehicle-treated control; method in brief: as §3
Mus musculus [10] = test: Antidyslipidemic activity in db/db mouse assessed as increase in plasma HDL-cholesterol level at 100 mg/kg, po qd administered 15 days […] relative to vehicle-treated control
Mus musculus [11] = test: Antihyperglycemic activity in db/db mouse assessed as reduction of blood glucose level at 100 mg/kg, po qd measured daily for 15 days relative to vehicle-treated control; set-up: scale not given: the % may be the effect or the level left; method in brief: as §3
Mus musculus [12] = test: Insulin resistance reversal activity in db/db mouse assessed as decrease in plasma insulin level at 100 mg/kg, po qd administered 15 days measured on day 16 by ELISA relative to vehicle-treated control; set-up: scale not given: the % may be the effect or the level left; method in brief: as §1
Mus musculus [13] = test: Antidyslipidemic activity in db/db mouse assessed as decrease in plasma total cholesterol level at 100 mg/kg, po qd administered 15 days […] relative to vehicle-treated control; set-up: scale not given: the % may be the effect or the level left
Mus musculus [14] = test: Antidyslipidemic activity in db/db mouse assessed as decrease in plasma triglycerides level at 100 mg/kg, po qd administered 15 days […] relative to vehicle-treated control; set-up: scale not given: the % may be the effect or the level left
Mus musculus [15] = test: Antihyperglycemic activity in db/db mouse assessed as inhibition of post prandial blood glucose level at 100 mg/kg, po qd administered 15 days by OGTT relative to vehicle-treated control; conditions: 360 h; method in brief: as §3
L6 [16] = test: Antihyperglycemic activity in rat L6 cells assessed as increase in 2-deoxy-[3H]-D-glucose uptake at 50 uM after 18 hrs by liquid scintillation counting analysis relative to control; method in brief: as §4

SMILES	Activity (Mus musculus [1]) [%]	Activity (Mus musculus [2]) [%]	Activity (Mus musculus [3]) [%]	Activity (Mus musculus [4]) [%]	Activity (L6 [5]) [%]	Activity (Mus musculus [6]) [%]	Activity (3T3-L1) [%]	inhibition in vivo at 30 mg/kg (Mus musculus [7]) [%]	inhibition in vivo at 30 mg/kg (Mus musculus [8]) [%]	inhibition in vivo at 100 mg/kg (Mus musculus [9]) [%]	Activity (Mus musculus [10]) [%]	Activity (Mus musculus [11]) [%]	Activity (Mus musculus [12]) [%]	Activity (Mus musculus [13]) [%]	Activity (Mus musculus [14]) [%]	inhibition in vivo at 100 mg/kg (Mus musculus [15]) [%]	Activity (L6 [16]) [%]
CN(CCOc1ccc(C2SCC(=O)N2C2CC2)cc1)c1ccccn1 (configuration not stated)	31.8	8.8	15.6	25.6	67.2	12.6	3.87	-40.9	-26.6								
CN(CCOc1ccc(C2NC(=O)CS2)cc1)c1ccccn1 (configuration not stated)	27.4		14	18.5	51.9	19.3	5.53	-36.6	-25.9								
CN(C)C(=N)NC(=N)N [METFORMIN]										29.1	6.8	23.7	37	14.6	12.1	29.7	
CCCCN1C(=O)CSC1c1ccc(OCCN(C)c2ccccn2)cc1 (configuration not stated)	17.6	10.1	31.8	22.1		4.8		-25.4	-20.2								
CCCCN1C(=O)C[S+]([O-])C1c1ccc(OCCN(C)c2ccccn2)cc1 (configuration not stated)	24.6	39.6	19.2	25.9		10.8		-27.2	-12.9								
CN(CCOc1ccc(C2NC(=O)CCS2)cc1)c1ccccn1 (configuration not stated)	28.8	1.46	13.2	30.4	53.5	15.1		-44.9	-40.8								
CN(CCOc1ccc(C2SCCC(=O)N2Cc2ccccc2)cc1)c1ccccn1 (configuration not stated)	21.5	6.47	25.6	19.1	33	9.88		-42.6	-29.4								
CN(CCOc1ccc(C2N(Cc3ccccc3)C(=O)C[S+]2[O-])cc1)c1ccccn1 (configuration not stated)	20.4	20	18.4	22.1	45.5			-20.2	-6.4								
CC(C)N1C(=O)CCSC1c1ccc(OCCN(C)c2ccccn2)cc1 (configuration not stated)					14.8												
CN(CCOc1ccc(C2SCC(=O)N2Cc2ccccc2)cc1)c1ccccn1 (configuration not stated)	22.4	22.2	9.83	15.4		10.2		-16.4	-4.3								
CN(CCOc1ccc(C2SCCC(=O)N2C2CC2)cc1)c1ccccn1 (configuration not stated)	26.6	3.38	29.9	22.4	69.5	29.5		-27.9	-20.4								
CN(CCOc1ccc(CC2SC(=O)NC2=O)cc1)c1ccccn1 (configuration not stated) [ROSIGLITAZONE]	44.8		32.5	53.7		26.4	24	-40.7	-33.3								61.6
CCCCN1C(=O)CCSC1c1ccc(OCCN(C)c2ccccn2)cc1 (configuration not stated)					35.4												
CCCCN1C(=O)CS(=O)(=O)C1c1ccc(OCCN(C)c2ccccn2)cc1 (configuration not stated)	28.8	25.7	14.7	30.2	51.3	7.2											
